The subject of data set [1] is CCRF S-180. The data set can be described thus: Compound was tested in vivo for antitumor activity against murine sarcoma 180 in mice at 0.25 mg/kg dosage and efficacy is expressed as T/C (mice were implanted subcutaneously with tumor cells and the drug was dosed intravenously). Particulars: route intravenous. Format: functional, Mus musculus. The method, boiled down: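 Sarcoma 180 cells passaged in adult male ddY mice and inoculated sc at the axillary region, 5 mice/group; iv dosing began 1 day after inoculation. Tumour volume = length × width²/2. T/C is treated over control mean tumour volume; effective at ≤42%, Mann–Whitney U test (p < 0.05).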

For data set [2], the species on record is Mus musculus. The experiment in a line: Compound was tested for hematotoxicity and the number of white blood cells of tumor bearing mice on day 4(percent of control) was determined, expressed as percent of control. The class given is functional. The method, boiled down:
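Sarcoma 180-bearing mice dosed iv starting 1 day after sc tumour inoculation; 4 days later orbital-vein blood drawn and white blood cells counted on a microcell counter; value is treated count as percent of control.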

Data set [3] is filed under the species Mus musculus. The experiment in a line: Compound was tested for hematotoxicity and the number of peripheral platelets of normal mice on day 7 (percent of control) was determined, expressed as percent of control. Format: functional. The method, boiled down:
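Normal male ddY mice (mean weight 20 ± 1 g) given a single iv tail-vein injection of drug dissolved in saline; 7 days later orbital-vein blood drawn and platelets counted on a microcell counter; value is treated count as percent of control.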

Data set [4] relates to HeLa. The data set can be described thus: Compound was tested in vitro for anticellular activity against HeLa S3 cell growth at 72-hour exposure. The class given is functional, cell-based. Particulars: Homo sapiens.
Data set [5] has as its system HeLa. The data set can be described thus: Compound was tested in vitro for anticellular activity against HeLa S3 cell growth at 1-hour exposure. The class given is functional, cell-based. Particulars: Homo sapiens.
The test system of data set [6] is CCRF S-180. The data set can be described thus: Compound was tested in vivo for antitumor activity against murine sarcoma 180 in mice at 4 mg/kg dosage and efficacy is expressed as T/C (mice were implanted subcutaneously with tumor cells and the drug was dosed intravenously). Conditions: route intravenous.
Data set [7] in a line: Aqueous solubility of the compound. The class given is physicochemical. Conditions: water; read-out: S.

By IC50 is commonly meant the concentration that inhibits the measured activity by half. A lower IC50 goes with greater potency in that assay.

As for `COC(=O)c1c(C)[nH]c2c1[C@@]13C[C@@H]1CN(C(=O)/C=C/c1ccc(OC)cc1)C3=CC2=O`, the T/C in the data set with CCRF S-180 [1] is recorded as 0.34. Further, the Hematotoxicity in the data set filed under Mus musculus [2] is reported as 63%; in the data set filed under Mus musculus [3] it was 50%.
As for `COC(=O)c1c(C)[nH]c2c1[C@@]13C[C@@H]1CN(C(=O)/C=C/c1ccc(OC)nc1)C3=CC2=O`, the figures for the IC50 with HeLa [4] and with HeLa [5] were 0.42 nM and 3.3 nM, respectively. For the same compound, the Hematotoxicity in the data set listed under Mus musculus [2] was 84%; in the data set filed under Mus musculus [3] it was 50%. Also, the T/C in the data set on CCRF S-180 [6] came out at 0.6.
Turning to `COC(=O)c1c(C)[nH]c2c1[C@@]13C[C@@H]1CN(C(=O)/C=C/c1cnc(OC)nc1)C3=CC2=O`, the IC50 in the data set on HeLa [4] is 0.9 nM; with HeLa [5], 2.5 nM. Moreover, the T/C in the data set on CCRF S-180 [1] is 0.45. Besides, the Hematotoxicity in the data set filed under Mus musculus [2] was determined as 86%; in the data set filed under Mus musculus [3], 28%.
Turning to `COC(=O)c1c(C)[nH]c2c1[C@@]13C[C@@H]1CN(C(=O)/C=C/c1ccc(OC)cn1)C3=CC2=O`, the IC50 in the data set with HeLa [4] worked out at 2.9 nM; in the data set with HeLa [5], 9.7 nM.
The matching figures for `COC(=O)c1c(C)[nH]c2c1[C@@]13C[C@@H]1CN(C(=O)/C=C/c1ccc(OC)nn1)C3=CC2=O`: 0.28 nM and 0.5 nM.
As to `COC(=O)c1c(C)[nH]c2c(OC(=O)N3CCN(C)CC3)cc3c(c12)[C@H](CBr)CN3C(=O)/C=C/c1ccc(OC)cn1.Cl`, the IC50 with HeLa [4] is 150 nM; in the data set on HeLa [5], 1300 nM. Also, the T/C in the data set on CCRF S-180 [1] was found to be 0.5. The Hematotoxicity was 105% in the data set filed under Mus musculus [2] and 38% in the data set filed under Mus musculus [3]. The solubility in data set [7] was over 20 mg/mL.
As for `COC(=O)c1c(C)[nH]c2c(OC(=O)N3CCN(C)CC3)cc3c(c12)[C@H](CBr)CN3C(=O)/C=C/c1cnc(OC)nc1.Cl`, the results for the IC50 in the data set with HeLa [4] and in the data set on HeLa [5] were 170 nM and 1300 nM, respectively. The compound further had a T/C with CCRF S-180 [1] of 0.26. The Hematotoxicity in the data set listed under Mus musculus [2] is on record as 69%; in the data set listed under Mus musculus [3], 26%. In addition, the solubility in data set [7] is over 20 mg/mL.
Take `COC(=O)c1c(C)[nH]c2c(OC(=O)N3CCN(C)CC3)cc3c(c12)[C@H](CBr)CN3C(=O)/C=C/c1ccc(OC)nn1.Cl`: the IC50 in the data set with HeLa [4] came out at 90 nM; with HeLa [5] it was 1100 nM. The T/C in the data set on CCRF S-180 [1] is 0.31. Moreover, the Hematotoxicity in the data set listed under Mus musculus [2] is 115%; in the data set listed under Mus musculus [3] it was 51%. For the same compound, in data set [7], the solubility is over 20 mg/mL.
For `COC(=O)c1c(C)[nH]c2c(OC(=O)N3CCN(C)CC3)cc3c(c12)[C@H](CBr)CN3C(=O)/C=C/c1ccc(OC)nc1.Cl`, the results for the IC50 with HeLa [4] and with HeLa [5] were 110 nM and 900 nM, respectively. In addition, the T/C with CCRF S-180 [1] is on record as 0.36. The Hematotoxicity in the data set listed under Mus musculus [2] worked out at 92%; in the data set filed under Mus musculus [3], 38%. Further, the solubility in data set [7] was over 20 mg/mL.

Values taken from ChEMBL document CHEMBL1132586, “New water-soluble duocarmycin derivatives: synthesis and antitumor activity of A-ring pyrrole compounds bearing beta-heteroarylacryloyl groups” (J Med Chem, 1999).
